Reference: ChEMBL document CHEMBL1156186, “Anti-AIDS agents 81. Design, synthesis, and structure-activity relationship study of betulinic acid and moronic acid derivatives as potent HIV maturation inhibitors” (J Med Chem, 2010)
Calls of active or inactive are those of the source. The rule behind the calls is not given here.

Assays:
[1] = system: MT2; test: Cytotoxicity against human MT2 cells by XTT assay; assay type: cell-based
In short: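 Toxicity was read by XTT on mock-infected MT-2 cells (3×10⁵ cells/mL), run as a duplicate set of the infection plates without virus, with medium added on day 1 and the assay ended on day 4. IC₅₀ is the concentration toxic to 50% of cells. Values are the average of at least two experiments.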

[2] = system: Human immunodeficiency virus 1; test: Antiviral activity against HIV1 3B infected in human MT2 cells assessed as inhibition of viral replication at 0.8 to 100 ug/mL treated 1 day after infection measured on after 4 days postinfection by p24 antigen ELISA; assay type: functional, organism-based
In short: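 MT-2 cells at 3×10⁵ cells/mL were infected with HIV-1 IIIB (125 TCID₅₀) in the presence of serially diluted sample, and fresh medium was added on day 1 post-infection. Supernatants were harvested on day 4 for p24 antigen ELISA. EC₅₀ is the concentration giving 50% suppression of replication. Values are the average of at least two separate experiments.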

[3] = system: Human immunodeficiency virus 1; test: Antiviral activity against HIV1 3B infected in human MT2 cells assessed as inhibition of viral replication treated 1 day after infection measured on after 4 days postinfection by p24 antigen ELISA; assay type: functional, organism-based; conditions: Human immunodeficiency virus 1, 3B
[4] = Therapeutic index, IC50 for human MT2 cells to EC50 for HIV1 3B; assay type: cell-based; conditions: read-out: Ratio IC50/EC50
In short: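 TI is calculated as IC₅₀ (XTT, mock-infected MT-2) divided by EC₅₀ (p24 ELISA, HIV-1 IIIB-infected MT-2), both taken on day 4 post-infection from parallel plates. Values are the average of at least two experiments.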

[5] = system: Human immunodeficiency virus 1; test: Antiviral activity against HIV1 NL4-3 infected in human MT4 cells assessed as inhibition of viral replication treated 1 day after infection measured on after 4 days postinfection by p24 antigen ELISA; assay type: functional, organism-based
In short: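 MT-4 cells were infected with HIV-1 NL4-3 variants at an MOI of 0.01 in 96-well format with test sample. Culture supernatants were collected on day 4 post-infection for p24 antigen capture ELISA.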

[6] = system: Human immunodeficiency virus 1; test: Antiviral activity against HIV1 expressing […] L231M mutant infected in human HeLa cells assessed as inhibition of cell line-associated p25 to p24 conversion at 1 ug/mL after 2 days by Western blotting; assay type: functional, organism-based
In short: (§1)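 HeLa cells transfected with pNL4-3 bearing the A1V or L231M mutation and cultured with or without test compound. Two days post-transfection, cells labeled 2 h with ³⁵S-Met/Cys. Cell lysates prepared; virions pelleted by ultracentrifugation. Cell and viral lysates immunoprecipitated with HIV-Ig, then Western blotted for p25 and p24.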

[7] = system: Human immunodeficiency virus 1; test: Antiviral activity against HIV1 expressing […] L231M mutant infected in human HeLa cells assessed as inhibition of virion-associated p25 to p24 conversion at 1 ug/mL after 2 days by Western blotting; assay type: functional, organism-based; in short: as §1
[8] = system: Human immunodeficiency virus 1; test: Antiviral activity against HIV1 expressing CA-SP1 A1V mutant infected in human HeLa cells assessed as inhibition of cell line-associated p25 to p24 conversion at 1 ug/mL after 2 days by Western blotting; assay type: functional, organism-based; in short: as §1
[9] = system: Human immunodeficiency virus 1; test: Antiviral activity against HIV1 expressing CA-SP1 A1V mutant infected in human HeLa cells assessed as inhibition of virion-associated p25 to p24 conversion at 1 ug/mL after 2 days by Western blotting; assay type: functional, organism-based; in short: as §1
[10] = system: Human immunodeficiency virus 1; test: Antiviral activity against wild type HIV1 NL4-3 infected in human HeLa cells assessed as inhibition of cell line-associated p25 to p24 conversion at 1 ug/mL after 2 days by Western blotting; assay type: functional, organism-based
In short: (§2)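 HeLa cells were transfected with pNL4-3 proviral DNA and cultured with or without compound. Two days post-transfection, cells were metabolically labelled for 2 h with ³⁵S-Met/Cys. Cell lysates were prepared and virions were pelleted by ultracentrifugation. Both fractions were immunoprecipitated with HIV-Ig, and the p25 and p24 bands were examined by Western blotting.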

[11] = system: Human immunodeficiency virus 1; test: Antiviral activity against wild type HIV1 NL4-3 infected in human HeLa cells assessed as inhibition of virion-associated p25 to p24 conversion at 1 ug/mL after 2 days by Western blotting; assay type: functional, organism-based; in short: as §2

EC50 [3]	SMILES	IC50 [1]	inhibition [2]	selectivity ratio [4]	also measured
	CC1(C)C=C2[C@H]3CC[C@@H]4[C@@]5(C)CC[C@H](OC(=O)C6CCC6)C(C)(C)[C@@H]5CC[C@@]4(C)[C@]3(C)CC[C@@]2(C(=O)O)CC1	> 10 µM	inactive		
	CCC(=O)O[C@H]1CC[C@]2(C)[C@H]3CC[C@@H]4C5=CC(C)(C)CC[C@]5(C(=O)O)CC[C@@]4(C)[C@]3(C)CC[C@H]2C1(C)C	> 10 µM	inactive		
	C=C(C)[C@@H]1CC[C@]2(C(=O)O)CC[C@]3(C)[C@H](CC[C@@H]4[C@@]5(C)CC[C@H](OC(=O)C6CC=CCC6C(=O)O)C(C)(C)[C@@H]5CC[C@]43C)[C@@H]12 (some centres not stated)	41.1 µM	inactive		
	CCC(C)C(=O)O[C@H]1CC[C@]2(C)[C@H]3CC[C@@H]4C5=CC(C)(C)CC[C@]5(C(=O)O)CC[C@@]4(C)[C@]3(C)CC[C@H]2C1(C)C (some centres not stated)	> 10 µM	inactive		
2.2 µM	C=C(C)[C@@H]1CC[C@]2(C(=O)O)CC[C@]3(C)[C@H](CC[C@@H]4[C@@]5(C)CC[C@H](OC(=O)[C@@H]6CCC[C@H]6C(=O)O)C(C)(C)[C@@H]5CC[C@]43C)[C@@H]12	41.9 µM		19	
	CC(C)C(=O)O[C@H]1CC[C@]2(C)[C@H]3CC[C@@H]4C5=CC(C)(C)CC[C@]5(C(=O)O)CC[C@@]4(C)[C@]3(C)CC[C@H]2C1(C)C	> 10 µM	inactive		
	C=C(C)[C@@H]1CC[C@]2(C(=O)O)CC[C@]3(C)[C@H](CC[C@@H]4[C@@]5(C)CC[C@H](OC(=O)C6C7C=CC(C7)C6C(=O)O)C(C)(C)[C@@H]5CC[C@]43C)[C@@H]12 (some centres not stated)	40.3 µM	inactive		
0.12 µM	C=C(C)[C@@H]1CC[C@]2(C(=O)O)CC[C@]3(C)[C@H](CC[C@@H]4[C@@]5(C)CC[C@H](OC(=O)C[C@@H](C)C(=O)O)C(C)(C)[C@@H]5CC[C@]43C)[C@@H]12	43.8 µM		365	
	C=C(C)[C@@H]1CC[C@]2(C(=O)O)CC[C@]3(C)[C@H](CC[C@@H]4[C@@]5(C)CC[C@H](OC(=O)C[C@@](C)(CC)C(=O)O)C(C)(C)[C@@H]5CC[C@]43C)[C@@H]12				inhibition [5]: inactive
0.048 µM	C=C(C)[C@@H]1CC[C@]2(C(=O)O)CC[C@]3(C)[C@H](CC[C@@H]4[C@@]5(C)CC[C@H](OC(=O)CCC(C)(C)C(=O)O)C(C)(C)[C@@H]5CC[C@]43C)[C@@H]12	41.8 µM		870	
	CC1(C)C=C2[C@H]3CC[C@@H]4[C@@]5(C)CC[C@H](OC(=O)C6CCCC6)C(C)(C)[C@@H]5CC[C@@]4(C)[C@]3(C)CC[C@@]2(C(=O)O)CC1	> 10 µM	inactive		
0.0013 µM	C=C(C)[C@@H]1CC[C@]2(C(=O)O)CC[C@]3(C)[C@H](CC[C@@H]4[C@@]5(C)CC[C@H](OC(=O)CC(C)(C)C(=O)O)C(C)(C)[C@@H]5CC[C@]43C)[C@@H]12 [BEVIRIMAT]	42.8 µM		32900	
17.3 µM	C=C(C)[C@@H]1CC[C@]2(C(=O)O)CC[C@]3(C)[C@H](CC[C@@H]4[C@@]5(C)CC[C@H](OC(=O)[C@@H]6CCCC[C@H]6C(=O)O)C(C)(C)[C@@H]5CC[C@]43C)[C@@H]12	40.9 µM		2.4	
0.0006 µM	C=C(C)[C@@H]1CC[C@]2(C(=O)O)CC[C@]3(C)[C@H](CC[C@@H]4[C@@]5(C)CC[C@H](OC(=O)CC(C)(CC)C(=O)O)C(C)(C)[C@@H]5CC[C@]43C)[C@@H]12 (some centres not stated)	36.4 µM		60700	
	CC1(C)C=C2[C@H]3CC[C@@H]4[C@@]5(C)CC[C@H](OC(=O)C(C)(C)C)C(C)(C)[C@@H]5CC[C@@]4(C)[C@]3(C)CC[C@@]2(C(=O)O)CC1	> 10 µM	inactive		
	CCCCC(=O)O[C@H]1CC[C@]2(C)[C@H]3CC[C@@H]4C5=CC(C)(C)CC[C@]5(C(=O)O)CC[C@@]4(C)[C@]3(C)CC[C@H]2C1(C)C	> 10 µM	inactive		
	CCCC(=O)O[C@H]1CC[C@]2(C)[C@H]3CC[C@@H]4C5=CC(C)(C)CC[C@]5(C(=O)O)CC[C@@]4(C)[C@]3(C)CC[C@H]2C1(C)C	> 10 µM	inactive		
	CC(C)CC(=O)O[C@H]1CC[C@]2(C)[C@H]3CC[C@@H]4C5=CC(C)(C)CC[C@]5(C(=O)O)CC[C@@]4(C)[C@]3(C)CC[C@H]2C1(C)C	> 10 µM	inactive		

SMILES	EC50 [3]	IC50 [1]	inhibition [2]	selectivity ratio [4]	also measured
C=C(C)[C@@H]1CC[C@]2(C(=O)O)CC[C@]3(C)[C@H](CC[C@@H]4[C@@]5(C)CC[C@H](OC(=O)/C=C(/C)C(=O)O)C(C)(C)[C@@H]5CC[C@]43C)[C@@H]12	0.18 µM	42.5 µM		236	
C=C(C)[C@@H]1CC[C@]2(C(=O)O)CC[C@]3(C)[C@H](CC[C@@H]4[C@@]5(C)CC[C@H](OC(=O)C[C@H](C)C(=O)O)C(C)(C)[C@@H]5CC[C@]43C)[C@@H]12	0.0087 µM			3770	Activity [6]: Active; Activity [7]: Active; Activity [8]: Active; Activity [9]: Active; Activity [10]: Active; Activity [11]: Active
